Common to all, as to format: functional, organism-based
For one assay, the system named is Leishmania donovani. Kind of assay: Antileishmanial activity of compound against leishmania donovani was determined in luciferase assay. The method, boiled down:
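Transgenic Leishmania donovani promastigotes expressing firefly luciferase, 2×10^6 cell/mL, exposed to compound dilutions in 96-well plates at 26°C for 72 h; growth read by luciferase luminescence (Steady Glo). At least six concentrations, each in duplicate; mean values used for growth inhibition curves and IC50. Pentamidine and amphotericin B as standards.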

The test system of assay [1] is Plasmodium falciparum. Kind of assay: In vitro antimalarial activity against chloroquine-resistant Plasmodium falciparum W2 Indochina. The method, boiled down: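 Asynchronous P. falciparum cultures (2% hematocrit, 2% parasitemia) given compound dilutions in DMSO or RPMI-1640, incubated 48 h at 37°C under 90% N2/5% CO2/5% O2 in humidified chamber. Growth read as parasite lactate dehydrogenase activity with Malstat reagent. At least six concentrations, each in duplicate; medium and RBC controls on each plate.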

Assay [2] deals with Plasmodium falciparum. Kind of assay: In vitro antimalarial activity against chloroquine-sensitive Plasmodium falciparum D6 Sierra Leone.

By IC50 is commonly meant the concentration at which inhibition is half-maximal. The low end stands for higher potency, the high end for lower potency. On to `C[C@@H]1CC[C@H]2[C@H](CCCc3ccc(N(C)C)cc3)C(=O)O[C@@H]3O[C@@]4(C)CCC1[C@]32OO4` (some centres undefined), for which, in the assay with Leishmania donovani, the IC50 worked out at 88.3 µM.
Same read-out and setting: the result for `CCCC[C@H]1C(=O)O[C@@H]2O[C@@]3(C)CCC4[C@H](C)CC[C@@H]1[C@]42OO3` (some centres undefined) reads 12.3 µM.
For `CC(C)CN1C(=O)C[C@@H]2CC[C@@H](C)[C@@H]3CC[C@@]4(C)OO[C@@]23[C@H]1O4`, the IC50 with Leishmania donovani came to 186 µM.
On the same count and under the same terms, the result for `C[C@@H]1CC[C@H]2[C@@H](CCCc3ccc(Cl)cc3)C(O)O[C@@H]3O[C@@]4(C)CC[C@@H]1[C@]32OO4` (some centres undefined) reads 4.7 µM; that for `C[C@@H]1CC[C@H]2[C@@H](C)C(=O)O[C@@H]3O[C@@]4(C)CC[C@@H]1[C@]32OO4` [ARTEMISININ], 124 µM.
The same measure, in the same setting: the result for `CCCC[C@@]12CC[C@H]3[C@H](C)CC[C@H]4CCO[C@H](O1)[C@]43OO2` reads 152 µM; that for `C[C@@H]1CC[C@H]2[C@@H](CCCc3cc(F)cc(F)c3)C(O)O[C@@H]3O[C@@]4(C)CC[C@@H]1[C@]32OO4` (some centres undefined), 33 µM; that for `C[C@@H]1CC[C@H]2[C@@H](CCCc3cccc(F)c3)C(=O)O[C@@H]3O[C@@]4(C)CCC1[C@]32OO4` (some centres undefined), 3.7 µM.
Same read-out and setting: in the case of `C[C@@H]1CC[C@H]2[C@@H](C)C(=O)O[C@@H]3OC(C)(C)OO[C@@]32[C@H]1C` it was 158 µM; in that of `N=C(N)c1ccc(OCCCCCOc2ccc(C(=N)N)cc2)cc1` [PENTAMIDINE], 1.35 µM; in that of `C[C@@H]1CC[C@H]2CC(=O)O[C@@H]3O[C@@]4(CCCc5ccc(Cl)cc5)CCC1[C@@]23OO4` (some centres undefined), 11.1 µM.
In turn, `C[C@@H]1CC[C@H]2CC(=O)O[C@@H]3O[C@@]4(C)CCC1[C@@]23OO4` (some centres undefined) registered an IC50 with Leishmania donovani of 242 µM.
For the compound `C[C@@H]1CC[C@H]2CCO[C@@H]3O[C@@]4(C)CC[C@@H]1[C@@]23OO4`, the IC50 in the assay with Leishmania donovani turned out to be 49.2 µM.
Same read-out and setting: in the case of `COc1ccc(CCC[C@H]2C(=O)O[C@@H]3O[C@@]4(C)CCC5[C@H](C)CC[C@@H]2[C@]53OO4)cc1` (some centres undefined) it was 12 µM.
Same read-out and setting: the result for `C[C@@H]1CC[C@H]2[C@@H](CCCc3ccc(Cl)c(Cl)c3)CO[C@@H]3O[C@@]4(C)CC[C@@H]1[C@]32OO4` reads 2.3 µM; that for `C[C@@H]1CC[C@H]2CCO[C@@H]3OC4(CCc5ccccc5)CC[C@@H]1[C@@]23OO4` (single isomer, unassigned), 37.7 µM; that for `C[C@@H]1CC[C@H]2[C@@H](CCCc3ccc(C(F)(F)F)cc3)C(O)O[C@@H]3O[C@@]4(C)CC[C@@H]1[C@]32OO4` (some centres undefined), 2.9 µM.
Same read-out and setting: in the case of `C[C@@H]1CC[C@H]2CC(=O)N(Cc3ccc(Cl)cc3)[C@@H]3O[C@@]4(C)CC[C@@H]1[C@@]23OO4` it was 25.5 µM; in that of `CCC[C@H]1C(=O)O[C@@H]2O[C@@]3(C)CCC4[C@H](C)CC[C@@H]1[C@]42OO3` (some centres undefined), 16.8 µM.
In the case of `OC(c1cc(C(F)(F)F)nc2c(C(F)(F)F)cccc12)C1CCCCN1` (centres undefined) [MEFLOQUINE], the IC50 was found to be 0.195 µM in the assay on Plasmodium falciparum [1] and 0.17 µM with Plasmodium falciparum [2].
With `C[C@@H]1CC[C@H]2[C@@H](CCCc3ccc(Cl)cc3)C(=O)O[C@@H]3O[C@@]4(C)CCC1[C@]32OO4` (some centres undefined), the IC50 in the assay with Leishmania donovani was found to be 11.9 µM. This lies in the double-digit micromolar range.
`C[C@@H]1CC[C@H]2[C@@H](CCCc3cc(C(F)(F)F)cc(C(F)(F)F)c3)CO[C@@H]3O[C@@]4(C)CC[C@@H]1[C@]32OO4`: it took 0.3 µM to reach half-maximal inhibition with Leishmania donovani (IC50).
On the same count and under the same terms, the result for `C[C@@H]1CC[C@H]2[C@@H](CCc3ccccc3)C(=O)O[C@@H]3O[C@@]4(C)CCC1[C@]32OO4` (some centres undefined) reads 40.3 µM; that for `COc1ccc(CCC[C@H]2CO[C@@H]3O[C@@]4(C)CC[C@H]5[C@H](C)CC[C@@H]2[C@@]35OO4)cc1`, 17.4 µM; that for `CC[C@H]1C(=O)O[C@@H]2O[C@@]3(C)CCC4[C@H](C)CC[C@@H]1[C@]42OO3` (some centres undefined), 60.7 µM.
Same read-out and setting: in the case of `C[C@@H]1CC[C@H]2C(C)(C)C(=O)O[C@@H]3O[C@@]4(C)CCC1[C@]32OO4` (some centres undefined) it was 101 µM.
Same read-out and setting: the result for `C[C@@H]1CC[C@H]2[C@@H](CCCC(F)(F)F)C(=O)O[C@@H]3O[C@@]4(C)CCC1[C@]32OO4` (some centres undefined) reads 79.3 µM; that for `CCCC[C@H]1C(=O)O[C@@H]2O[C@@]3(CCCCc4ccccc4)CCC4[C@H](C)CC[C@@H]1[C@]42OO3` (some centres undefined), 4.5 µM.
Consider `CCOC(=O)CCC12CCC3[C@H](C)CC[C@H]4CC(=O)O[C@H](O1)[C@@]34OO2` (single isomer, unassigned), for which the midpoint of inhibition in the assay on Leishmania donovani, the IC50, lay at 31 µM.
On the same count and under the same terms, the result for `C[C@@H]1CC[C@H]2CC(=O)N(Cc3ccccc3)[C@@H]3O[C@@]4(C)CC[C@@H]1[C@@]23OO4` reads 56 µM.
In the assay with Leishmania donovani, `C[C@H]1[C@@H](O)O[C@@H]2O[C@@]3(C)CC[C@H]4[C@H](C)CC[C@@H]1[C@@]24OO3` [ARTENIMOL] yielded an IC50 of 70.3 µM.
Still for that read-out and setting: the result for `C[C@@H]1CC[C@H]2[C@@H](CCCc3ccc(C(F)(F)F)cc3)CO[C@@H]3O[C@@]4(C)CC[C@@H]1[C@]32OO4` reads 1.8 µM; that for `C[C@@H]1CC[C@H]2[C@@H](CCCC(F)(F)F)C(O)O[C@@H]3O[C@@]4(C)CC[C@@H]1[C@]32OO4` (some centres undefined), 26.3 µM; that for `C[C@@H]1CC[C@H]2CC(=O)N(CC(=O)OC(C)(C)C)[C@@H]3O[C@@]4(C)CC[C@@H]1[C@@]23OO4`, 27.5 µM.
Still for that read-out and setting: the result for `C[C@@H]1CC[C@H]2[C@@H](CCCCc3ccccc3)C(=O)O[C@@H]3O[C@@]4(C)CCC1[C@]32OO4` (some centres undefined) reads 7.5 µM; that for `CCCCN1C(=O)C[C@@H]2CC[C@@H](C)[C@@H]3CC[C@@]4(C)OO[C@@]23[C@H]1O4`, 44.5 µM; that for `C[C@@H]1CC[C@H]2[C@@H](CCCc3cccc(Cl)c3)CO[C@@H]3O[C@@]4(C)CC[C@@H]1[C@]32OO4`, 3.7 µM.
Still for that read-out and setting: in the case of `CC[C@@]12CC[C@H]3[C@H](C)CC[C@H]4CC(=O)O[C@H](O1)[C@]43OO2` it was 177 µM; in that of `C[C@@H]1CC[C@H]2CC(=O)N(CCc3ccccc3)[C@@H]3O[C@@]4(C)CC[C@@H]1[C@@]23OO4`, 32.3 µM.
For `CCCC[C@H]1C(=O)O[C@@H]2O[C@@]3(CC)CCC4[C@H](C)CC[C@@H]1[C@]42OO3` (some centres undefined), in the assay on Leishmania donovani, the midpoint of inhibition, the IC50, lay at 35.5 µM.
Still for that read-out and setting: in the case of `CCCC[C@H]1C(O)O[C@@H]2O[C@@]3(C)CC[C@H]4[C@H](C)CC[C@@H]1[C@@]24OO3` (some centres undefined) it was 383 µM; in that of `C[C@@H]1CC[C@H]2[C@@H](C)CO[C@@H]3OC4(C)CC[C@@H]1[C@]32OO4` (single isomer, unassigned) [DEOXOARTEMISININ], 46.6 µM.
Regarding `C[C@@H]1CC[C@H]2[C@@H](CCCc3cccc(Cl)c3)C(O)O[C@@H]3O[C@@]4(C)CC[C@@H]1[C@]32OO4` (some centres undefined), the IC50 with Leishmania donovani turned out to be 16.6 µM.
Same read-out and setting: the result for `CCC[C@@]12CCC3[C@H](C)CC[C@H]4CC(=O)O[C@H](O1)[C@@]34OO2` (some centres undefined) reads 40.5 µM.
On the same count and under the same terms, the result for `C[C@@H]1CC[C@H]2[C@@H](Cc3ccccc3)C(=O)O[C@@H]3O[C@@]4(C)CCC1[C@]32OO4` (some centres undefined) reads 15.3 µM.
On the same count and under the same terms, in the case of `C[C@@H]1CC[C@H]2[C@@H](CCCc3cc(F)cc(F)c3)CO[C@@H]3O[C@@]4(C)CC[C@@H]1[C@]32OO4` it was 11 µM; in that of `C=CC[C@H]1C(=O)O[C@@H]2O[C@@]3(C)CCC4[C@H](C)CC[C@@H]1[C@]42OO3` (some centres undefined), 17.8 µM.
`C[C@@H]1[C@H](O)[C@@H](C)/C=C/C=C/C=C/C=C/C=C/C=C/C=C/[C@H](O[C@@H]2O[C@H](C)[C@@H](O)[C@H](N)[C@@H]2O)C[C@@H]2O[C@](O)(C[C@@H](O)C[C@@H](O)[C@H](O)CC[C@@H](O)C[C@@H](O)CC(=O)O[C@H]1C)C[C@H](O)[C@H]2C(=O)O` [AMPHOTERICIN B] had an IC50 in the assay on Leishmania donovani of 0.01 µM. Compared with the last compound, the IC50 is about 1800-fold lower.
The same measure, in the same setting: the result for `C[C@@H]1CC[C@H]2CC(=O)O[C@@H]3OC4(CCc5ccccc5)CC[C@@H]1[C@@]23OO4` (single isomer, unassigned) reads 12.6 µM; that for `CCCC[C@@]12CCC3[C@H](C)CC[C@H]4CC(=O)O[C@H](O1)[C@@]34OO2` (some centres undefined), 258 µM; that for `C[C@@H]1CC[C@H]2[C@@H](CCCc3cc(F)cc(F)c3)C(=O)O[C@@H]3O[C@@]4(C)CCC1[C@]32OO4` (some centres undefined), 49.7 µM.
In turn, `C[C@@H]1CC[C@H]2CC(O)O[C@@H]3O[C@@]4(C)CC[C@@H]1[C@@]23OO4` (some centres undefined) displayed an IC50 with Leishmania donovani of 44.4 µM.
The same measure, in the same setting: in the case of `C[C@@H]1CC[C@H]2[C@@H](CCCc3ccc(Cl)cc3)CO[C@@H]3O[C@@]4(C)CC[C@@H]1[C@]32OO4` it was 4.9 µM; in that of `CC1(C)OO[C@]23CCCC[C@H]2C(C)(C)C(=O)O[C@@H]3O1`, 204 µM.
For `CCC[C@@]12CC[C@H]3[C@H](C)CC[C@H]4CCO[C@H](O1)[C@]43OO2`, in the assay on Leishmania donovani, 70.8 µM corresponded to half-maximal inhibition (IC50).
On to `CC(=O)O[C@@H]1O[C@@]2(C)CC[C@H]3[C@H](C)CCC[C@@]13OO2`, for which the IC50 in the assay on Leishmania donovani was 148 µM. This IC50 is about 2.1-fold higher than that of the compound before.
The same measure, in the same setting: in the case of `CCOC1O[C@@H]2O[C@]3(C)CC[C@H]4[C@H](C)CC[C@@H]([C@H]1C)C24OO3` (some centres undefined) it was 44.8 µM.
The same measure, in the same setting: in the case of `CC(C)CCC[C@H]1C(=O)O[C@@H]2O[C@@]3(C)CCC4[C@H](C)CC[C@@H]1[C@]42OO3` (some centres undefined) it was 8.5 µM.
